Results published in ChEMBL document CHEMBL4689842, “EUbOPEN Chemogenomics Library wave 1” (2021).
“And” between values parts separate entries of the source, which are not always exact repeats. Identical values can stand only once.

What was measured:
Type in all cases: toxicity, cell-based
[1] = test system: U2OS; assay: Incucyte cell viability with U2OS; details: human, 10 µM, compound concentration 10 uM; further: filed as whole numbers so only -1 and 0 and 1 occur
[2] = test system: HEK-293T; assay: Incucyte cell viability with HEK293T; details: human, 10 µM, compound concentration 10 uM; further: filed as whole numbers so only -1 and 0 and 1 occur
[3] = test system: U2OS; assay: Multiplex assay against U2OS; details: human
In short: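 Phenotypes for tubulin, mitochondrial mass and membrane permeability are expressed as per cents of healthy-nucleus cells. Cells were stained live at seeding with Hoechst33342, BioTracker Green Microtubule Cytoskeleton Dye, MitoTracker Red and Annexin V Alexa Fluor 680, then imaged after compound addition on a CQ1 microscope at 37°C and 5% CO2. Machine-learning gating in CellPathfinder separated Hoechst high-intensity objects from normal cells, divided normal cells by nuclear state (healthy, pyknosed, fragmented) and divided pyknosed cells into mitotic or apoptotic.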

[4] = 6 h, replicate number 1, timepoint 6 hours
[5] = 18 h, replicate number 1, timepoint 18 hours
[6] = 24 h, replicate number 1, timepoint 24 hours
[7] = 12 h, 1 µM, compound concentration 1 uM, replicate 1
[8] = 12 h, 1 µM, compound concentration 1 uM, replicate 2
[9] = 12 h, 10 µM, compound concentration 10 uM, replicate 1
[10] = 12 h, 10 µM, compound concentration 10 uM, replicate 2
[11] = 24 h, 1 µM, compound concentration 1 uM, replicate 1
[12] = 24 h, 1 µM, compound concentration 1 uM, replicate 2
[13] = 24 h, 10 µM, compound concentration 10 uM, replicate 1
[14] = 24 h, 10 µM, compound concentration 10 uM, replicate 2
[15] = 48 h, 10 µM, compound concentration 10 uM, replicate 1
[16] = 48 h, 10 µM, compound concentration 10 uM, replicate 2

Cc1c(Nc2ccc(S(=O)(=O)N3CCN(C)CC3)cc2F)nc2ccc(-c3cnn(C4CC4)c3)cn2c1=O
Growth Rate ([1]; 0 h, replicate number 2, timepoint 0 hours): 0
Growth Rate [1, 4]: 1
Growth Rate ([1]; 12 h, replicate number 1, timepoint 12 hours): 0
Growth Rate [1, 5]: 0
Growth Rate ([1]; 18 h, replicate number 2, timepoint 18 hours): 1
Growth Rate [1, 6]: 0
Growth Rate ([1]; 24 h, replicate number 2, timepoint 24 hours): 1
Growth Rate ([2]; 0 h, replicate number 1, timepoint 0 hours): 1
Growth Rate [2, 4]: 0
Growth Rate ([2]; 12 h, replicate number 2, timepoint 12 hours): 1
Growth Rate [2, 5]: 1
Growth Rate [2, 6]: 1
Population Apoptotic (%) [3, 7]: 12%
Population Fragmented Nuclei (%) [3, 7]: 4%
Population Healthy Nuclei (%) [3, 7]: 91%
Population Hoechst High Intensity Objects (%) [3, 7]: 2%
Population Membrane Permeable-Phenotype (%) [3, 7]: 5%
Population Mitochondria Different-Phenotype (%) [3, 7]: 15%
Population Mitotic Cells (%) [3, 7]: 87%
Population Normal (%) [3, 7]: 97%
Population Pyknosed Nuclei (%) [3, 7]: 4%
Population Tubulin-Different-Phenotype (%) [3, 7]: 18%
Total Cell Count [3, 7]: 160
Population Apoptotic (%) [3, 8]: 0%
Population Fragmented Nuclei (%) [3, 8]: 5%
Population Healthy Nuclei (%) [3, 8]: 93%
Population Hoechst High Intensity Objects (%) [3, 8]: 8%
Population Membrane Permeable-Phenotype (%) [3, 8]: 10%
Population Mitochondria Different-Phenotype (%) [3, 8]: 17%
Population Mitotic Cells (%) [3, 8]: 100%
Population Normal (%) [3, 8]: 91%
Population Pyknosed Nuclei (%) [3, 8]: 1%
Population Tubulin-Different-Phenotype (%) [3, 8]: 15%
Total Cell Count [3, 8]: 119
Population Apoptotic (%) [3, 9]: 29% and 44%
Population Fragmented Nuclei (%) [3, 9]: 21% and 30%
Population Healthy Nuclei (%) [3, 9]: 73% and 60%
Population Hoechst High Intensity Objects (%) [3, 9]: 34% and 46%
Population Mitotic Cells (%) [3, 9]: 70% and 55%
Population Normal (%) [3, 9]: 65% and 53%
Population Pyknosed Nuclei (%) [3, 9]: 5% and 8%
Population Tubulin-Different-Phenotype (%) [3, 9]: 12% and 27%
Total Cell Count [3, 9]: 201 and 120
Population Fragmented Nuclei (%) [3, 10]: 56%
Population Healthy Nuclei (%) [3, 10]: 42% and 39%
Population Hoechst High Intensity Objects (%) [3, 10]: 41% and 58%
Population Membrane Permeable-Phenotype (%) [3, 10]: 17% and 8%
Population Mitochondria Different-Phenotype (%) [3, 10]: 11% and 23%
Population Mitotic Cells (%) [3, 10]: 80% and 35%
Population Normal (%) [3, 10]: 58% and 41%
Population Pyknosed Nuclei (%) [3, 10]: 1% and 3%
Population Tubulin-Different-Phenotype (%) [3, 10]: 11% and 8%
Population Apoptotic (%) [3, 11]: 0%
Population Fragmented Nuclei (%) [3, 11]: 1%
Population Healthy Nuclei (%) [3, 11]: 95%
Population Hoechst High Intensity Objects (%) [3, 11]: 1%
Population Membrane Permeable-Phenotype (%) [3, 11]: 7%
Population Mitochondria Different-Phenotype (%) [3, 11]: 7%
Population Mitotic Cells (%) [3, 11]: 100%
Population Normal (%) [3, 11]: 98%
Population Pyknosed Nuclei (%) [3, 11]: 2%
Population Tubulin-Different-Phenotype (%) [3, 11]: 17%
Total Cell Count [3, 11]: 173
Population Apoptotic (%) [3, 12]: 11%
Population Fragmented Nuclei (%) [3, 12]: 4%
Population Healthy Nuclei (%) [3, 12]: 89%
Population Hoechst High Intensity Objects (%) [3, 12]: 3%
Population Membrane Permeable-Phenotype (%) [3, 12]: 8%
Population Mitochondria Different-Phenotype (%) [3, 12]: 29%
Population Mitotic Cells (%) [3, 12]: 88%
Population Normal (%) [3, 12]: 96%
Population Pyknosed Nuclei (%) [3, 12]: 6%
Population Tubulin-Different-Phenotype (%) [3, 12]: 20%
Total Cell Count [3, 12]: 122
Population Apoptotic (%) [3, 13]: 29% and 32%
Population Fragmented Nuclei (%) [3, 13]: 15% and 33%
Population Healthy Nuclei (%) [3, 13]: 77% and 56%
Population Hoechst High Intensity Objects (%) [3, 13]: 27% and 49%
Population Membrane Permeable-Phenotype (%) [3, 13]: 14% and 7%
Population Mitochondria Different-Phenotype (%) [3, 13]: 8% and 22%
Population Mitotic Cells (%) [3, 13]: 70% and 67%
Population Normal (%) [3, 13]: 72% and 50%
Population Pyknosed Nuclei (%) [3, 13]: 6% and 10%
Population Tubulin-Different-Phenotype (%) [3, 13]: 7% and 16%
Total Cell Count [3, 13]: 284 and 128
Population Apoptotic (%) [3, 14]: 22% and 60%
Population Fragmented Nuclei (%) [3, 14]: 56% and 58%
Population Healthy Nuclei (%) [3, 14]: 41% and 37%
Population Hoechst High Intensity Objects (%) [3, 14]: 40% and 58%
Population Membrane Permeable-Phenotype (%) [3, 14]: 16% and 13%
Population Mitochondria Different-Phenotype (%) [3, 14]: 9% and 23%
Population Mitotic Cells (%) [3, 14]: 77% and 40%
Population Normal (%) [3, 14]: 59% and 41%
Population Pyknosed Nuclei (%) [3, 14]: 2% and 3%
Population Tubulin-Different-Phenotype (%) [3, 14]: 8% and 13%
Population Apoptotic (%) [3, 15]: 43%
Population Fragmented Nuclei (%) [3, 15]: 23%
Population Healthy Nuclei (%) [3, 15]: 67%
Population Hoechst High Intensity Objects (%) [3, 15]: 39%
Population Membrane Permeable-Phenotype (%) [3, 15]: 4%
Population Mitochondria Different-Phenotype (%) [3, 15]: 8%
Population Mitotic Cells (%) [3, 15]: 56%
Population Normal (%) [3, 15]: 60%
Population Pyknosed Nuclei (%) [3, 15]: 8%
Population Tubulin-Different-Phenotype (%) [3, 15]: 18%
Total Cell Count [3, 15]: 130
Population Apoptotic (%) [3, 16]: 71%
Population Fragmented Nuclei (%) [3, 16]: 57%
Population Healthy Nuclei (%) [3, 16]: 38%
Population Hoechst High Intensity Objects (%) [3, 16]: 53%
Population Membrane Permeable-Phenotype (%) [3, 16]: 11%
Population Mitochondria Different-Phenotype (%) [3, 16]: 17%
Population Mitotic Cells (%) [3, 16]: 28%
Population Normal (%) [3, 16]: 46%
Population Pyknosed Nuclei (%) [3, 16]: 3%
Population Tubulin-Different-Phenotype (%) [3, 16]: 8%
Total Cell Count [3, 16]: 45
